Here are results for 5 molecules from paper PMC7613793 (Cell metabolism, 2022).

Data set [1] has as its system tuberal region of the hypothalamus. Format: in vivo, mouse. The note with it: mice, intravenous (jugular vein), 90 nmol/Kg, 15 and 60 seconds after injection; Fig. 1a.
The subject of data set [2] is tanycytes and neuron-like cells of the ME and vmARH. Kind of data set: pCREB immunohistochemistry in ME/ARH after intravenous liraglutide. The data set is classed as in vivo, mouse. The conditions noted are these: mice, 90 nmol/Kg, at 1 min, n = 4 animals per group, Fig. 1f-h. In outline: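 Male mice, 8-10 weeks, fitted with a jugular vein catheter under ketamine-xylazine. Saline or liraglutide given i.v. at 90 nmol/Kg, then transcardial perfusion with saline and 0.1M PBS-4% PFA (pH 7.4). 30 μm free-floating sections double-stained with chicken anti-vimentin and rabbit anti-phospho-CREB. pCREB-positive tanycytes and neuron-like cells counted in ME, vmARH, dmARH and total ARH, 3–4 sections per animal. Unpaired t-test.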

The next data set deals with rat primary tanycytes. Kind of data set: pCREB induction in primary tanycytes. Format: cell-based. The note with it: Supplementary Fig. 2a.
For the next data set, the system named is hypothalamic neurons. The data set is classed as in vivo, mouse.
The format of data set [3] is in vivo, mouse.
Data set [4] has as its system dipeptidyl peptidase 4 (DPP-4). The note with it: cited from earlier work.
For a further data set, the system named is primary tanycytes. Format: in vitro ADME, rat. The conditions noted are these: 37 °C. The essentials:
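Rat tanycytes from median eminences of P10 pups, seeded on coated permeable supports (90 000 cells/cm2) 17 days after isolation: 4 days in 10% donor bovine serum, then 3 days serum-free with insulin and putrescine. On day 7, 15 min preincubation at 37 °C ± 1000 nM exendin9-39. Apical 0.7 nM 125I-liraglutide (1 μCi/ml) ± unlabeled liraglutide 10–10 000 nM, 60 min, 37 °C, shaking. Uptake read from cut supports; release in fresh buffer up to 1 h.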

Entries after “also recorded” stand apart in the source; their conditions may differ.

With `CCCCCCCCCCCCCCCC(=O)N[C@@H](CCC(=O)NCCCC[C@H](NC(=O)[C@H](C)NC(=O)[C@H](C)NC(=O)[C@H](CCC(N)=O)NC(=O)CNC(=O)[C@H](CCC(=O)O)NC(=O)[C@H](CC(C)C)NC(=O)[C@H](Cc1ccc(O)cc1)NC(=O)[C@H](CO)NC(=O)[C@H](CO)NC(=O)[C@@H](NC(=O)[C@H](CC(=O)O)NC(=O)[C@H](CO)NC(=O)[C@@H](NC(=O)[C@H](Cc1ccccc1)NC(=O)[C@@H](NC(=O)CNC(=O)[C@H](CCC(=O)O)NC(=O)[C@H](C)NC(=O)[C@@H](N)Cc1cnc[nH]1)[C@@H](C)O)[C@@H](C)O)C(C)C)C(=O)N[C@@H](CCC(=O)O)C(=O)N[C@@H](Cc1ccccc1)C(=O)N[C@H](C(=O)N[C@@H](C)C(=O)N[C@@H](Cc1c[nH]c2ccccc12)C(=O)N[C@@H](CC(C)C)C(=O)N[C@H](C(=O)N[C@@H](CCCNC(=N)N)C(=O)NCC(=O)N[C@@H](CCCNC(=N)N)C(=O)NCC(=O)O)C(C)C)[C@@H](C)CC)C(=O)O` [liraglutide], the “Route of brain entry of fluorescently labeled liraglutide” value in data set [1] was “did not cross the microvascular endothelial cells of the BBB; also recorded: extravasated through the fenestrated vessels of the ME”. Moreover, the “pCREB in tanycytes and neuron-like cells of the ME and vmARH vs saline” value in data set [2] is “markedly induced pCREB”. In addition, in the data set with rat primary tanycytes (liraglutide treatment), the “pCREB in rat primary tanycytes” value is on record as “induced”. The “c-Fos activation of neurons in AHN, PVH and LHA, control mice” value in the data set on hypothalamic neurons (anesthetized control mice, ten minutes after intravenous injection, 90 nmol/Kg) was “activated”. Further, in the data set on hypothalamic neurons (control mice, one hour after intraperitoneal injection), the “c-Fos expression in DMH and ZI, control mice” value was “did not significantly upregulate c-Fos expression”. Moreover, the “c-Fos expression, iBot mice” value in the data set with hypothalamic neurons (iBot littermates, one hour after intraperitoneal injection, Fig. 2d-f) is recorded as “unaffected”. Further, in the data set on hypothalamic neurons (mouse, in vivo, iv), the “c-Fos expression in hypothalamic neurons, iBot mice” value was “failed to significantly induce c-Fos expression”. The “c-Fos activation of neurons in PVH and LHA (not AHN), control mice” value with hypothalamic neurons (unanesthetized control mice, one hour after intraperitoneal injection, Fig. 2) is on record as “remain activated”. Besides, in data set [3] (control mice, 0.1 mg/kg for 3 consecutive days, vs saline), the Energy expenditure entry is given as “markedly reduced”. The Food intake result in data set [3] (control mice, 0.1 mg/kg for 3 consecutive days, vs saline, Fig. 3b) is “markedly reduced”. In data set [3] (control mice, 0.1 mg/kg for 3 consecutive days, Fig. 3e), the Fatty acid oxidation result is recorded as “increased fatty acid oxidation”. Moreover, the Fat mass entry in data set [3] (control mice, 0.1 mg/kg for 3 consecutive days, NMR body composition, Fig. 3d) is listed as “fat mass reduction”. For the same molecule, in data set [3] (mouse, in vivo, 0.1 mg/kg), the “Anti-obesity effects in iBot mice” value was “abrogated”. Further, the “Cleavage by DPP-4 and half-life compared to endogenous GLP1” value in data set [4] (ref Kim and Egan, 2008) is “reduces its cleavage by DPP-4 and prolongs its half-life”.
As to “Glucagon-like peptide 1 (GLP1; 7–36 amide)”, in data set [4] (in vivo, ref not given), the “Degradation by DPP-4 in vivo” value is listed as “rapid degradation”.
With “^125I-liraglutide: radioactively labeled liraglutide”, the “Liraglutide accumulation in tanycytes relative to endothelial cells” value in the data set with primary tanycytes (125I-liraglutide 0.7 nM, with or without unlabeled liraglutide 10 μM, transwell, uptake buffer pH 7.4, 60 min, n = 3, 3, 8, 8 wells from 2 independent experiments, Fig. 1c) is on record as “approximately 4 times”. Also, the “Time to saturation of uptake by tanycytes” value in the data set on primary tanycytes (pulse-chase experiment in vitro, Fig. 1e) is ≤ 15 min.
With exendin 9-39, the “Effect on liraglutide-induced pCREB in rat primary tanycytes” value with rat primary tanycytes (co-treatment with liraglutide) is given as “blunted”.
With “liraglutide^564: fluorescently labeled liraglutide provided by Novo Nordisk”, the “Route of brain entry of fluorescently labeled liraglutide” value in data set [1] is on record as “does not extravasate from BBB vessels”.
